This is an account of results in ChEMBL document CHEMBL1140578, “Solid-phase synthesis and biological evaluation of a uridinyl branched peptide urea library” (2007).

Converted amounts (≈) assume the structure as drawn. The source made the active and inactive calls. The calls are words filed in the database; no cut-off is given here.

For one assay, the system named is Bacillus anthracis. Kind of assay: Antimicrobial activity against Bacillus anthracis Sterne. Type of assay: functional, organism-based.
In another assay the test system is Escherichia coli. Put plainly: Antimicrobial activity against Escherichia coli K12. It is filed as functional, organism-based.
Another assay concerns Bacillus subtilis. Put plainly: Antimicrobial activity against Bacillus subtilis. It is filed as functional, organism-based.
The test system of a further assay is Enterococcus faecalis. Put plainly: Antimicrobial activity against Enterococcus faecalis. Type of assay: functional, organism-based.
The next assay concerns Staphylococcus aureus. Put plainly: Antimicrobial activity against methicillin-susceptible Staphylococcus aureus. It is filed as functional, organism-based.
Assay [1] has as its system Mycobacterium tuberculosis. Kind of assay: Antituberculosis activity against Mycobacterium tuberculosis H37Rv by micro-broth dilution method. It is filed as functional. In a few lines: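 M. tuberculosis H37Rv grown in Middlebrook 7H9 ADC medium and tested by microbroth dilution per CLSI guidelines, with 2×10^4 bacteria per well. Compounds were dissolved and diluted in DMSO (4 μl into 196 μl). The primary screen used 20, 10 and 5 μg/ml based on recovered yield. Resynthesized compounds were run as 1:1 serial dilutions from 200 to 1.56 μg/ml to give MIC90. Controls were no drug and isoniazid.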
For orientation: Dilution methods test growth across graded concentrations, often in twofold steps.

For the molecule `CCCNC(=O)N[C@@H](Cc1c[nH]c2ccccc12)C(=O)N[C@@H](CNC(=O)[C@@H](N)Cc1c[nH]c2ccccc12)C(=O)NC[C@H]1O[C@@H](n2ccc(=O)[nH]c2=O)[C@H](O)[C@@H]1O`, the outcome with Bacillus anthracis, in the assay on Escherichia coli, in the assay with Bacillus subtilis, in the assay on Enterococcus faecalis and in the assay on Staphylococcus aureus was inactive. Also, in assay [1], the MIC90 was 100 µg/mL (≈ 127 µM).

As to `CCCCCCNC(=O)N[C@@H](Cc1c[nH]c2ccccc12)C(=O)N[C@@H](CNC(=O)[C@@H](N)Cc1c[nH]c2ccccc12)C(=O)NC[C@H]1O[C@@H](n2ccc(=O)[nH]c2=O)[C@H](O)[C@@H]1O`, the outcome in the assay with Bacillus anthracis, in the assay on Escherichia coli, in the assay on Bacillus subtilis, with Enterococcus faecalis and in the assay on Staphylococcus aureus was inactive. The MIC90 in assay [1] came to 25 µg/mL (≈ 30.2 µM).

Consider `N[C@@H](Cc1c[nH]c2ccccc12)C(=O)NC[C@H](NC(=O)[C@H](Cc1c[nH]c2ccccc12)NC(=O)NCCc1ccccc1)C(=O)NC[C@H]1O[C@@H](n2ccc(=O)[nH]c2=O)[C@H](O)[C@@H]1O`, for which the outcome in the assay with Bacillus anthracis, with Escherichia coli, in the assay with Bacillus subtilis, in the assay with Enterococcus faecalis and with Staphylococcus aureus was inactive. In addition, the MIC90 in assay [1] worked out at 50 µg/mL (≈ 58.9 µM).

For `CC(=O)c1cccc(NC(=O)N[C@@H](Cc2c[nH]c3ccccc23)C(=O)N[C@@H](CNC(=O)[C@@H](N)Cc2c[nH]c3ccccc23)C(=O)NC[C@H]2O[C@@H](n3ccc(=O)[nH]c3=O)[C@H](O)[C@@H]2O)c1`, the outcome in the assay on Bacillus anthracis, in the assay with Escherichia coli, in the assay with Bacillus subtilis, with Enterococcus faecalis and in the assay on Staphylococcus aureus was inactive. Also, in assay [1], the MIC90 turned out to be 50 µg/mL (≈ 57.9 µM).

For `CC(=O)c1cccc(NC(=O)N[C@@H](Cc2c[nH]c3ccccc23)C(=O)N[C@@H](CNC(=O)[C@@H](N)CC(N)=O)C(=O)NC[C@H]2O[C@@H](n3ccc(=O)[nH]c3=O)[C@H](O)[C@@H]2O)c1`, the result in the assay on Bacillus anthracis, with Escherichia coli, with Bacillus subtilis, in the assay on Enterococcus faecalis and with Staphylococcus aureus was inactive. In addition, the MIC90 in assay [1] is more than 200 µg/mL.

Consider `CCCCCCNC(=O)N[C@@H](Cc1ccc(O)cc1)C(=O)N[C@@H](CNC(=O)[C@@H](N)Cc1c[nH]c2ccccc12)C(=O)NC[C@H]1O[C@@H](n2ccc(=O)[nH]c2=O)[C@H](O)[C@@H]1O`, for which the outcome in the assay on Bacillus anthracis, with Escherichia coli, with Bacillus subtilis, in the assay on Enterococcus faecalis and in the assay on Staphylococcus aureus was inactive. The MIC90 in assay [1] is 12.5 µg/mL (≈ 15.5 µM).

Consider `CSCC[C@H](NC(=O)NCCc1ccccc1)C(=O)N[C@@H](CNC(=O)[C@@H](N)Cc1ccc([N+](=O)[O-])cc1)C(=O)NC[C@H]1O[C@@H](n2ccc(=O)[nH]c2=O)[C@H](O)[C@@H]1O`, for which the outcome in the assay on Bacillus anthracis, with Escherichia coli, in the assay with Bacillus subtilis, with Enterococcus faecalis and with Staphylococcus aureus was inactive. Further, in assay [1], the MIC90 amounted to 100 µg/mL (≈ 125 µM).

For `COc1ccc(NC(=O)N[C@@H](Cc2ccc(O)cc2)C(=O)N[C@@H](CNC(=O)[C@@H](N)Cc2ccc([N+](=O)[O-])cc2)C(=O)NC[C@H]2O[C@@H](n3ccc(=O)[nH]c3=O)[C@H](O)[C@@H]2O)cc1`, the outcome with Bacillus anthracis, with Escherichia coli, in the assay on Bacillus subtilis, with Enterococcus faecalis and in the assay with Staphylococcus aureus was inactive. Besides, the MIC90 in assay [1] came to 12.5 µg/mL (≈ 15 µM).

As to `COc1ccc(NC(=O)N[C@@H](Cc2c[nH]c3ccccc23)C(=O)N[C@@H](CNC(=O)[C@@H](N)Cc2c[nH]c3ccccc23)C(=O)NC[C@H]2O[C@@H](n3ccc(=O)[nH]c3=O)[C@H](O)[C@@H]2O)cc1`, the result with Bacillus anthracis, with Escherichia coli, in the assay with Bacillus subtilis, in the assay with Enterococcus faecalis and in the assay on Staphylococcus aureus was inactive. This molecule returned an MIC90 in assay [1] of 12.5 µg/mL (≈ 14.7 µM).

Broadly, the MIC90 is the lowest concentration that inhibits either 90% of growth or 90% of the strains tested, depending on the study. High values mean lower susceptibility, low ones higher susceptibility.
